Reference: ChEMBL document CHEMBL1128417, “Synthesis and opioid activity of conformationally constrained dynorphin A analogues. 1. Conformational constraint in the "message" sequence” (J Med Chem, 1995)

Assays:
Cavia porcellus [1] = species on record: Cavia porcellus; test: Relative potency against electrically evoked contractions of the guinea pig ileum(GPI).; format: functional; set-up: reference not given here
Cavia porcellus [2] = species on record: Cavia porcellus; test: In vitro inhibition of electrically evoked contractions of the guinea pig ileum (GPI); format: functional
In short: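 Guinea pig ileum preparation, electrically stimulated; peptidase inhibitors (10 µM bestatin, 0.3 µM thiorphan) added to the tissue bath 5 min before each experiment. IC50 for inhibition of contractions taken from at least three replicates in tissues from different animals.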

[3] = biological target: Kappa-type opioid receptor (Cavia porcellus, UniProt P41144); test: Compound was evaluated for binding affinity against Opioid receptor kappa 1 using as the radioligand using competition binding assays.
[4] = biological target: Delta-type opioid receptor (Rattus norvegicus, UniProt P33533); test: Compound was evaluated for binding affinity against delta opioid receptor of rat forebrain using [3H]-DPDPE as the radioligand using competition binding assays.
Mu-type opioid receptor = Mu-type opioid receptor (Rattus norvegicus, UniProt P33535); test: Compound was evaluated for binding affinity against Opioid receptor mu 1 of rat forebrain using [3H]DAMGO as the radioligand using competition binding assays.
[5] = biological target: T1, Opioid receptors; mu & delta (Homo sapiens) (UniProt P41143+P35372); test: Ki ratio which is the ratio of Ki of k opioid receptor to the Ki of mu opioid receptor to the Ki of delta opioid receptor; 1/2.2/47; format: protein assay
[6] = biological target: T1, Opioid receptors; mu & delta (Homo sapiens); test: Ki ratio which is the ratio of Ki of k opioid receptor to the Ki of mu opioid receptor to the Ki of delta opioid receptor; 1/1.3/92; format: protein assay
[7] = biological target: T1, Opioid receptors; mu & delta (Homo sapiens); test: Ki ratio which is the ratio of Ki of k opioid receptor to the Ki of mu opioid receptor to the Ki of delta opioid receptor; 1.3/1/27; format: protein assay
[8] = biological target: T1, Opioid receptors; mu & delta (Homo sapiens); test: Ki ratio which is the ratio of Ki of k opioid receptor to the Ki of mu opioid receptor to the Ki of delta opioid receptor; 3.6/1/74; format: protein assay

Compound	Relative potency (Cavia porcellus [1])	IC50 (Cavia porcellus [2]) [nM]	Ki [3] [nM]	Ki [4] [nM]	Ki (Mu-type opioid receptor) [nM]	further results
CC[C@H](C)[C@H](NC(=O)[C@H](CCCN=C(N)N)NC(=O)[C@H](CCCN=C(N)N)NC(=O)[C@H](CCN=C(N(C)C)N(C)C)NC(=O)[C@H](Cc1ccccc1)NC(=O)CNC(=O)[C@@H](CC(=O)O)NC(=O)[C@@H](N)Cc1ccc(O)cc1)C(=O)N[C@@H](CCCN=C(N)N)C(=O)N1CCC[C@H]1C(=O)N[C@@H](CCCCN)C(=O)N[C@@H](CC(C)C)C(=O)N[C@@H](CCCCN)C(N)=O	122	0.18	0.14	7.52	0.32	
CC[C@H](C)[C@H](NC(=O)[C@H](CCCN=C(N)N)NC(=O)[C@H](CCCN=C(N)N)NC(=O)[C@@H]1CNC(=O)C[C@@H](NC(=O)[C@@H](N)Cc2ccc(O)cc2)C(=O)NCC(=O)N[C@@H](Cc2ccccc2)C(=O)N1)C(=O)N[C@@H](CCCN=C(N)N)C(=O)N1CCC[C@@H]1C(=O)N[C@@H](CCCCN)C(=O)N[C@@H](CC(C)C)C(=O)N[C@@H](CCCCN)C(N)=O						Ki ratio [5]: kappa/mu/delta
CC[C@H](C)[C@H](NC(=O)[C@H](CCCN=C(N)N)NC(=O)[C@H](CCCN=C(N)N)NC(=O)[C@@H]1CCNC(=O)C[C@@H](NC(=O)[C@@H](N)Cc2ccc(O)cc2)C(=O)NCC(=O)N[C@@H](Cc2ccccc2)C(=O)N1)C(=O)N[C@@H](CCCN=C(N)N)C(=O)N1CCC[C@H]1C(=O)N[C@@H](CCCCN)C(=O)N[C@@H](CC(C)C)C(=O)N[C@@H](CCCCN)C(N)=O [listing 1 of 2 here]		0.23	0.13	12	0.17	
CC[C@H](C)[C@H](NC(=O)[C@H](CCCN=C(N)N)NC(=O)[C@H](CCCN=C(N)N)NC(=O)[C@H](CC(C)C)NC(=O)[C@H](Cc1ccccc1)NC(=O)CNC(=O)CNC(=O)[C@@H](N)Cc1ccc(O)cc1)C(=O)N[C@@H](CCCN=C(N)N)C(=O)N1CCC[C@H]1C(=O)N[C@@H](CCCCN)C(=O)N[C@@H](CC(C)C)C(=O)N[C@@H](CCCCN)C(N)=O [listing 1 of 2 here]	100					
CC[C@H](C)[C@H](NC(=O)[C@H](CCCN=C(N)N)NC(=O)[C@H](CCCN=C(N)N)NC(=O)[C@@H]1CCNC(=O)C[C@@H](NC(=O)[C@@H](N)Cc2ccc(O)cc2)C(=O)NCC(=O)N[C@@H](Cc2ccccc2)C(=O)N1)C(=O)N[C@@H](CCCN=C(N)N)C(=O)N1CCC[C@H]1C(=O)N[C@@H](CCCCN)C(=O)N[C@@H](CC(C)C)C(=O)N[C@@H](CCCCN)C(N)=O [listing 2 of 2 here]	96					
CC[C@H](C)[C@H](NC(=O)[C@H](CCCN=C(N)N)NC(=O)[C@H](CCCN=C(N)N)NC(=O)[C@@H]1CCNC(=O)C[C@@H](NC(=O)[C@@H](N)Cc2ccc(O)cc2)C(=O)NCC(=O)N[C@@H](Cc2ccccc2)C(=O)N1)C(=O)N[C@@H](CCCN=C(N)N)C(=O)N1CCC[C@@H]1C(=O)N[C@@H](CCCCN)C(=O)N[C@@H](CC(C)C)C(=O)N[C@@H](CCCCN)C(N)=O						Ki ratio [6]: kappa/mu/delta
CC[C@H](C)[C@H](NC(=O)[C@H](CCCN=C(N)N)NC(=O)[C@H](CCCN=C(N)N)NC(=O)[C@@H]1CNC(=O)C[C@@H](NC(=O)[C@@H](N)Cc2ccc(O)cc2)C(=O)NCC(=O)N[C@@H](Cc2ccccc2)C(=O)N1)C(=O)N[C@@H](CCCN=C(N)N)C(=O)N1CCC[C@H]1C(=O)N[C@@H](CCCCN)C(=O)N[C@@H](CC(C)C)C(=O)N[C@@H](CCCCN)C(N)=O [listing 1 of 2 here]	138					
CC[C@H](C)[C@H](NC(=O)[C@H](CCCN=C(N)N)NC(=O)[C@H](CCCN=C(N)N)NC(=O)[C@H](CCCN=C(N(C)C)N(C)C)NC(=O)[C@H](Cc1ccccc1)NC(=O)CNC(=O)[C@@H](CC(=O)O)NC(=O)[C@@H](N)Cc1ccc(O)cc1)C(=O)N[C@@H](CCCN=C(N)N)C(=O)N1CCC[C@H]1C(=O)N[C@@H](CCCCN)C(=O)N[C@@H](CC(C)C)C(=O)N[C@@H](CCCCN)C(N)=O	12	1.78	0.36	14.2	0.28	
CC[C@H](C)[C@H](NC(=O)[C@H](CCCN=C(N)N)NC(=O)[C@H](CCCN=C(N)N)NC(=O)[C@H](CC(C)C)NC(=O)[C@H](Cc1ccccc1)NC(=O)CNC(=O)CNC(=O)[C@@H](N)Cc1ccc(O)cc1)C(=O)N[C@@H](CCCN=C(N)N)C(=O)N1CCC[C@H]1C(=O)N[C@@H](CCCCN)C(=O)N[C@@H](CC(C)C)C(=O)N[C@@H](CCCCN)C(N)=O [listing 2 of 2 here]		0.22				
CC[C@H](C)[C@H](NC(=O)[C@H](CCCN=C(N)N)NC(=O)[C@H](CCCN=C(N)N)NC(=O)[C@H](CN=C(N(C)C)N(C)C)NC(=O)[C@H](Cc1ccccc1)NC(=O)CNC(=O)[C@@H](CC(=O)O)NC(=O)[C@@H](N)Cc1ccc(O)cc1)C(=O)N[C@@H](CCCN=C(N)N)C(=O)N1CCC[C@H]1C(=O)N[C@@H](CCCCN)C(=O)N[C@@H](CC(C)C)C(=O)N[C@@H](CCCCN)C(N)=O	48	0.46	0.21	4.31	0.16	Ki ratio [7]: mu/kappa/delta
CC[C@H](C)[C@H](NC(=O)[C@H](CCCN=C(N)N)NC(=O)[C@H](CCCN=C(N)N)NC(=O)[C@H](CC(C)C)NC(=O)[C@H](Cc1ccccc1)NC(=O)CNC(=O)[C@@H](CC(=O)O)NC(=O)[C@@H](N)Cc1ccc(O)cc1)C(=O)N[C@@H](CCCN=C(N)N)C(=O)N1CCC[C@H]1C(=O)N[C@@H](CCCCN)C(=O)N[C@@H](CC(C)C)C(=O)N[C@@H](CCCCN)C(N)=O [listing 1 of 2 here]		0.46	0.45	0.044	0.013	
CC[C@H](C)[C@H](NC(=O)[C@H](CCCN=C(N)N)NC(=O)[C@H](CCCN=C(N)N)NC(=O)[C@H](CC(C)C)NC(=O)[C@H](Cc1ccccc1)NC(=O)CNC(=O)[C@@H](CC(=O)O)NC(=O)[C@@H](N)Cc1ccc(O)cc1)C(=O)N[C@@H](CCCN=C(N)N)C(=O)N1CCC[C@H]1C(=O)N[C@@H](CCCCN)C(=O)N[C@@H](CC(C)C)C(=O)N[C@@H](CCCCN)C(N)=O [listing 2 of 2 here]	32					
CC[C@H](C)[C@H](NC(=O)[C@H](CCCN=C(N)N)NC(=O)[C@H](CCCN=C(N)N)NC(=O)[C@@H]1CNC(=O)C[C@@H](NC(=O)[C@@H](N)Cc2ccc(O)cc2)C(=O)NCC(=O)N[C@@H](Cc2ccccc2)C(=O)N1)C(=O)N[C@@H](CCCN=C(N)N)C(=O)N1CCC[C@H]1C(=O)N[C@@H](CCCCN)C(=O)N[C@@H](CC(C)C)C(=O)N[C@@H](CCCCN)C(N)=O [listing 2 of 2 here]		0.16	0.22	10.2	0.49	
CC[C@H](C)[C@H](NC(=O)[C@H](CCCN=C(N)N)NC(=O)[C@H](CCCN=C(N)N)NC(=O)[C@@H]1CCCNC(=O)C[C@@H](NC(=O)[C@@H](N)Cc2ccc(O)cc2)C(=O)NCC(=O)N[C@@H](Cc2ccccc2)C(=O)N1)C(=O)N[C@@H](CCCN=C(N)N)C(=O)N1CCC[C@H]1C(=O)N[C@@H](CCCCN)C(=O)N[C@@H](CC(C)C)C(=O)N[C@@H](CCCCN)C(N)=O	55	0.4	0.68	14.1	0.19	Ki ratio [8]: mu/kappa/delta
